Activity calls are given as the source filed them. The calls are words filed in the database; no cut-off is given here.
Experiments:
Mus musculus [1] = test: CNS depressant activity in mouse assessed as immobility time at 100 mg/kg, ip measured 60 mins post dose by porsolt's swimming pool test; assay type: organism-based; parameters: dose 100 mg/kg, route intraperitoneal; conditions: in vivo, 1 h
Outline: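 Behavioral depression was measured by Porsolt's swim test in albino mice of either sex. Immobility time (s) was recorded 24 h before as the control and again 60 min after treatment. Values are mean ± SEM of six mice, compared with Student's t test.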

Mus musculus [2] = test: Anticonvulsant activity in mouse assessed as protection against maximal electroshock-induced seizures at 300 mg/kg, ip after 0.5 hrs; assay type: functional, organism-based; parameters: dose 300 mg/kg
Outline: (§1)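 Albino mice of either sex (25-30 g), housed under standard conditions with free access to pellet diet and water. Compounds given at 30, 100 and 300 mg/kg (n = 6). MES and scPTZ seizures were read at 0.5 h and 4 h. The value recorded is the minimum dose protecting half or more of the mice; 300 mg/kg is the maximum dose.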

Mus musculus [3] = test: Anticonvulsant activity in ip dosed mouse assessed as compound concentration causing protection against maximal electroshock-induced seizures in half or more test animals after 4 hrs; assay type: functional; conditions: read-out: MED; outline: as §1
Mus musculus [4] = test: Neurotoxicity in ip dosed mouse assessed as minimal motor impairment after 4 hrs by rotarod test; assay type: toxicity, organism-based; conditions: in vivo
Outline: (§2)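 Albino mice of either sex (25-30 g) received 30, 100 or 300 mg/kg (n = 6). Neurological deficit was assessed on the rotarod at 0.5 h and 4 h. The value recorded is the minimum dose producing neurotoxicity in half or more of the mice; 300 mg/kg is the maximum dose.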

Mus musculus [5] = test: Anticonvulsant activity in ip dosed mouse assessed as compound concentration causing protection against subcutaneous pentylenetetrazol-induced seizures in half or more test animals after 4 hrs; assay type: functional; conditions: read-out: MED; outline: as §1
Mus musculus [6] = test: Anticonvulsant activity in mouse assessed as protection against subcutaneous pentylenetetrazol-induced seizures at 300 mg/kg, ip after 0.5 hrs; assay type: functional, organism-based; parameters: dose 300 mg/kg; outline: as §1
Mus musculus [7] = test: Neurotoxicity in ip dosed mouse assessed as minimal motor impairment after 0.5 hrs by rotarod test; assay type: toxicity, organism-based; conditions: in vivo; outline: as §2
Mus musculus [8] = test: Hepatotoxicity in mouse assessed as effect on alkaline phosphatase level at 30 mg/kg/day, po dosed for 2 weeks relative to control; assay type: toxicity, organism-based; parameters: route oral; conditions: in vivo, 336 h
Outline: (§3)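 Serum SGOT, SGPT, alkaline phosphatase, total albumin and total protein were measured in treated mice against controls (n = 6). Data were analysed by ANOVA followed by Student's t test.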

Mus musculus [9] = test: Anticonvulsant activity in ip dosed mouse assessed as compound concentration causing protection against maximal electroshock-induced seizures in half or more test animals after 0.5 hrs; assay type: functional; conditions: read-out: MED; outline: as §1
[10] = Neurotoxicity in ip dosed mouse after 30 mins by rotarod test; assay type: toxicity, organism-based; conditions: in vivo
Mus musculus [11] = test: Hepatotoxicity in mouse assessed as hepatocytes degeneration at 30 mg/kg/day, po dosed for 2 weeks by Harris haematoxylin-eosin staining based […] microscopic analysis relative to control; assay type: toxicity, organism-based, Hepatocyte; parameters: route oral; conditions: 336 h
Mus musculus [12] = test: Increase in GABA level in mouse brain at 30 mg/kg, po dosed for 7 days by spectrophotometry relative to control; assay type: functional
Mus musculus [13] = test: Hepatotoxicity in mouse assessed as effect on SGPT level at 30 mg/kg/day, po dosed for 2 weeks relative to control; assay type: toxicity, organism-based; parameters: route oral; conditions: in vivo, 336 h; outline: as §3
Mus musculus [14] = test: Anticonvulsant activity in ip dosed mouse assessed as protection against maximal electroshock-induced seizures; assay type: functional
Mus musculus [15] = test: Anticonvulsant activity in ip mouse assessed as protection against subcutaneous pentylenetetrazol-induced seizures; assay type: functional
Outline: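 This is the Phase II quantitation in albino mice of either sex (25-30 g). […] TD50 came from the rotarod test, read 30 min after dosing. The protective index is TD50/ED50.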

Mus musculus [16] = test: Neurotoxicity in mouse assessed as minimal motor impairment at 300 mg/kg, ip after 4 hrs by rotarod test; assay type: toxicity, organism-based; parameters: dose 300 mg/kg, route intraperitoneal; conditions: in vivo; outline: as §2
Mus musculus [17] = test: Hepatotoxicity in mouse assessed as effect on SGOT level at 30 mg/kg, po after 2 weeks relative to control; assay type: toxicity, organism-based; parameters: dose 30 mg/kg, route oral; conditions: in vivo, 336 h; outline: as §3
Mus musculus [18] = species: Mus musculus; test: Protective index, ratio of TD50 for mouse to ED50 for anticonvulsant activity in mouse by maximal electroshock-seizure test; assay type: functional
Mus musculus [19] = test: Hepatotoxicity in mouse assessed as morphological changes in hepatic parenchyma at 30 mg/kg/day, po dosed for 2 weeks by Harris haematoxylin-eosin staining based […] microscopic analysis relative to control; assay type: toxicity, organism-based; parameters: route oral; conditions: in vivo, 336 h
Mus musculus [20] = test: Neuroprotective activity in acrylamide-intoxicated mouse assessed as reduction in brain malonaldehyde level at 50 mg/kg, ip dosed 3 days/week for 3 weeks administered 10 mins before acrylamide challenge by TBARS detection assay; assay type: functional, organism-based; parameters: dose 50 mg/kg
Outline: (§4)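 Mice were given acrylamide to induce brain degeneration, with compound administered 10 min before the acrylamide. Brain MDA (lipid peroxidation) and LDH activity were measured against controls. Values are mean ± SEM of six animals, compared with Student's t test.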

Mus musculus [21] = test: Neurotoxicity in mouse assessed as minimal motor impairment at 300 mg/kg, ip after 0.5 hrs by rotarod test; assay type: toxicity, organism-based; parameters: dose 300 mg/kg, route intraperitoneal; conditions: in vivo; outline: as §2
Mus musculus [22] = test: Hepatotoxicity in mouse assessed as effect on total albumin level at 30 mg/kg/day, po dosed for 2 weeks relative to control; assay type: toxicity, organism-based; parameters: route oral; conditions: in vivo, 336 h; outline: as §3
Mus musculus [23] = test: Protective index, ratio of TD50 for mouse to ED50 for anticonvulsant activity in mouse by subcutaneous pentylenetetrazol-induced seizure test; assay type: functional
Mus musculus [24] = test: Hepatotoxicity in mouse assessed as hepatic inflammation at 30 mg/kg/day, po dosed for 2 weeks by Harris haematoxylin-eosin staining based […] microscopic analysis relative to control; assay type: toxicity, organism-based; parameters: route oral; conditions: in vivo, 336 h
Mus musculus [25] = test: Hepatotoxicity in mouse assessed as liver necrosis at 30 mg/kg/day, po dosed for 2 weeks by Harris haematoxylin-eosin staining based […] microscopic analysis relative to control; assay type: toxicity, organism-based; parameters: route oral; conditions: in vivo, 336 h
Mus musculus [26] = test: Hepatotoxicity in mouse assessed as effect on total protein level at 30 mg/kg/day, po dosed for 2 weeks relative to control; assay type: toxicity, organism-based; parameters: route oral; conditions: in vivo, 336 h; outline: as §3
Mus musculus [27] = test: Neuroprotective activity in acrylamide-intoxicated mouse assessed as reduction in brain LDH level at 50 mg/kg, ip dosed 3 days/week for 3 weeks administered 10 mins before acrylamide challenge by spectrophotometry; assay type: functional, organism-based; parameters: dose 50 mg/kg; outline: as §4
Mus musculus [28] = test: Anticonvulsant activity in ip dosed mouse assessed as compound concentration causing protection against subcutaneous pentylenetetrazol-induced seizures in half or more test animals after 0.5 hrs; assay type: functional; conditions: read-out: MED; outline: as §1
Mus musculus [29] = test: Anticonvulsant activity in mouse assessed as protection against subcutaneous pentylenetetrazol-induced seizures at 300 mg/kg, ip after 4 hrs; assay type: functional, organism-based; parameters: dose 300 mg/kg; outline: as §1
Mus musculus [30] = test: Anticonvulsant activity in mouse assessed as protection against maximal electroshock-induced seizures at 300 mg/kg, ip after 4 hrs; assay type: functional, organism-based; parameters: dose 300 mg/kg; outline: as §1

Structure (SMILES)	Time (Mus musculus [1]) [s]	Activity (Mus musculus [2])	minimal effective dose (Mus musculus [3]) [mg/kg]	MTC (Mus musculus [4]) [mg/kg]	minimal effective dose (Mus musculus [5]) [mg/kg]	Activity (Mus musculus [6])	MTC (Mus musculus [7]) [mg/kg]	minimal effective dose (Mus musculus [9]) [mg/kg]	Activity (Mus musculus [16])	Activity (Mus musculus [21])	minimal effective dose (Mus musculus [28]) [mg/kg]	Activity (Mus musculus [29])	further results
O=C(Nc1nc2ccc(F)cc2s1)c1ccccc1C(=O)c1ccccc1	147.3	inactive	100	300	300	inactive	300	–	–	–	–	–	–
COc1ccc2nc(NC(=O)CCC(=O)c3ccccc3)sc2c1	135.6	–	30	–	100	–	–	30	Non-toxic	Non-toxic	100	–	Activity (Mus musculus [8]): Non-toxic; TD50 at 0.5 h [10]: 348 mg/kg; Activity (Mus musculus [11]): Non-toxic; fold change (FC) (Mus musculus [12]): 1.8; Activity (Mus musculus [13]): Non-toxic; ED50 (Mus musculus [14]): 41 mg/kg; ED50 (Mus musculus [15]): 85.2 mg/kg; Activity (Mus musculus [17]): Non-toxic; Ratio TD50/ED50 (Mus musculus [18]): 8.4; Activity (Mus musculus [19]): Non-toxic; Activity (Mus musculus [20]): Active; Activity (Mus musculus [22]): Non-toxic; Ratio TD50/ED50 (Mus musculus [23]): 4; Activity (Mus musculus [24]): Non-toxic; Activity (Mus musculus [25]): Non-toxic; Activity (Mus musculus [26]): Non-toxic; Activity (Mus musculus [27]): Active
CC(=O)c1ccc2nc(NC(=O)CCC(=O)c3ccccc3)sc2c1	168.3	inactive	100	–	300	inactive	–	–	Non-toxic	Non-toxic	–	–	–
O=C(Nc1nc2ccc(Cl)cc2s1)c1ccccc1C(=O)c1ccccc1	157	inactive	100	–	300	inactive	–	–	Non-toxic	Non-toxic	–	–	–
CCCC(CCC)C(=O)[O-].[Na+] [VALPROATE SODIUM]	–	–	–	–	–	–	–	–	–	–	–	–	ED50 (Mus musculus [15]): 149 mg/kg
O=C1NC(=O)C(c2ccccc2)(c2ccccc2)N1 [PHENYTOIN]	–	–	30	100	–	inactive	100	30	–	–	–	inactive	ED50 (Mus musculus [15]): > 300 mg/kg
Cc1ccc2nc(NC(=O)CCC(=O)c3ccccc3)sc2c1	130	–	100	–	300	–	–	100	Non-toxic	Non-toxic	300	–	Activity (Mus musculus [8]): Non-toxic; Activity (Mus musculus [13]): Non-toxic; Activity (Mus musculus [17]): Non-toxic; Activity (Mus musculus [20]): Active; Activity (Mus musculus [22]): Non-toxic; Activity (Mus musculus [26]): Toxic; Activity (Mus musculus [27]): Active
O=C(Nc1nc2ccc(Br)cc2s1)c1ccccc1C(=O)c1ccccc1	179.1	–	–	300	–	inactive	300	300	–	–	–	inactive	Activity (Mus musculus [30]): inactive
O=C(CCC(=O)c1ccccc1)Nc1nc2ccc(Br)cc2s1	162	inactive	300	300	–	inactive	–	–	–	Non-toxic	–	inactive	–
O=C(CCC(=O)c1ccccc1)Nc1nc2ccc(Cl)cc2s1	134.5	–	300	–	300	–	–	300	Non-toxic	Non-toxic	300	–	Activity (Mus musculus [8]): Non-toxic; Activity (Mus musculus [13]): Non-toxic; Activity (Mus musculus [17]): Non-toxic; Activity (Mus musculus [20]): Active; Activity (Mus musculus [22]): Non-toxic; Activity (Mus musculus [26]): Non-toxic; Activity (Mus musculus [27]): Active
CC(=O)c1ccc2nc(NC(=O)c3ccccc3C(=O)c3ccccc3)sc2c1	172.3	inactive	300	–	300	inactive	–	–	Non-toxic	Non-toxic	–	–	–
O=C(CCC(=O)c1ccccc1)Nc1nc2ccc(F)cc2s1	160	inactive	300	–	–	inactive	–	–	Non-toxic	Non-toxic	–	inactive	–
Cc1ccc2nc(NC(=O)c3ccccc3C(=O)c3ccccc3)sc2c1	180	–	–	–	–	–	–	300	Non-toxic	Non-toxic	300	inactive	Activity (Mus musculus [30]): inactive
O=C(CCC(=O)c1ccccc1)Nc1nc2ccc([N+](=O)[O-])cc2s1	166.1	–	–	300	–	inactive	–	300	–	Non-toxic	–	inactive	Activity (Mus musculus [30]): inactive
COc1ccc2nc(NC(=O)c3ccccc3C(=O)c3ccccc3)sc2c1	177	inactive	100	–	300	–	–	–	Non-toxic	Non-toxic	300	–	–
O=C(Nc1nc2ccc([N+](=O)[O-])cc2s1)c1ccccc1C(=O)c1ccccc1	154.3	–	–	300	–	inactive	300	300	–	–	–	inactive	Activity (Mus musculus [30]): inactive
NC(=O)N1c2ccccc2C=Cc2ccccc21 [CARBAMAZEPINE]	179.5	–	100	300	300	–	100	30	–	–	100	–	ED50 (Mus musculus [14]): 8.8 mg/kg; ED50 (Mus musculus [15]): > 100 mg/kg
O=C(CCC(=O)c1ccccc1)Nc1nc2cc(Cl)c(F)cc2s1	146.6	–	300	–	–	inactive	–	300	Non-toxic	Non-toxic	–	inactive	–
O=C(Nc1nc2cc(Cl)c(F)cc2s1)c1ccccc1C(=O)c1ccccc1	158.1	–	300	300	–	inactive	300	300	–	–	–	inactive	–
